{"source": "ChEMBL document CHEMBL1138085", "about": "“Thiazolo[5,4-f]quinazolin-9-ones, inhibitors of glycogen synthase kinase-3” (Bioorg Med Chem Lett, 2006)", "key": {"[1]": {"target": "Glycogen synthase kinase-3 (Homo sapiens, UniProt P49840+P49841)", "assay": "Inhibition of GSK3alpha/beta in presence of 15 uM ATP", "format": "protein assay", "procedure,_shortened": "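Assayed against GSK-3α/β using GS-1 peptide as substrate, final ATP 15 μM; conditions otherwise follow earlier published method.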"}, "[2]": {"target": "Cyclin-dependent kinase 1/cyclin B (Homo sapiens, UniProt P06493)", "assay": "Inhibition of CDK1/cyclinB in presence of 15 uM ATP", "format": "protein-complex assay"}, "[3]": {"target": "Cyclin-dependent kinase 5/CDK5 activator 1 (Homo sapiens, UniProt Q00535)", "sequence (Q00535 whole entry)": "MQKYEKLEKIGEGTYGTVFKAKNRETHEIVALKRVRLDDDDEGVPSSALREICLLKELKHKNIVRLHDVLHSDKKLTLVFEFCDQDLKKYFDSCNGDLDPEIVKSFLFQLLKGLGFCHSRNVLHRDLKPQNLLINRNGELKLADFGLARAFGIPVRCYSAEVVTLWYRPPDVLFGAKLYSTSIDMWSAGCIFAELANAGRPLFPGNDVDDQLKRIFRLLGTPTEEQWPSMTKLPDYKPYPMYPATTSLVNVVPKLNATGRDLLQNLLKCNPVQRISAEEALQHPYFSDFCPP", "sequence (Q15078 whole entry, further chain)": "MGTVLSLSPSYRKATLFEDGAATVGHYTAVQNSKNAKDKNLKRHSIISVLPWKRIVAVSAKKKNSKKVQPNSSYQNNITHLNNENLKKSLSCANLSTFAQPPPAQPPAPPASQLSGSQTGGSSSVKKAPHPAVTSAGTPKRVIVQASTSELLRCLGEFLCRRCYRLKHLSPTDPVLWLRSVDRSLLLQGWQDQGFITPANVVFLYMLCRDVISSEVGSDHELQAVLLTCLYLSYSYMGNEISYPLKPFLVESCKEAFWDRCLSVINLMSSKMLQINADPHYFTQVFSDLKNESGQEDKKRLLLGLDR", "assay": "Inhibition of CDK5/p25 in presence of 15 uM ATP", "format": "protein-complex assay", "procedure,_shortened": "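Kinase activity assayed with histone H1 as protein substrate and ATP at 15 μM final; procedure otherwise as previously described.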"}}, "data": [{"smiles": "CCn1cnc2ccc3nc(C(=N)NC(C)C)sc3c2c1=O", "values": [{"measurement": "IC50", "setting": "[1]", "result": 7.2, "unit": "µM"}]}, {"smiles": "CCn1cnc2ccc3nc(C4=NCCN4)sc3c2c1=O", "values": [{"measurement": "IC50", "setting": "[2]", "result": "> 100", "unit": "µM"}, {"measurement": "IC50", "setting": "[3]", "result": "> 100", "unit": "µM"}, {"measurement": "IC50", "setting": "[1]", "result": 4.2, "unit": "µM"}]}, {"smiles": "CC(C)n1cnc2ccc3nc(C(=N)NCCN(C)C)sc3c2c1=O", "values": [{"measurement": "IC50", "setting": "[2]", "result": 10, "unit": "µM"}, {"measurement": "IC50", "setting": "[3]", "result": 4, "unit": "µM"}, {"measurement": "IC50", "setting": "[1]", "result": 0.56, "unit": "µM"}]}, {"smiles": "CC(C)CCn1cnc2ccc3nc(C4=NCCN4)sc3c2c1=O", "values": [{"measurement": "IC50", "setting": "[2]", "result": "> 10", "unit": "µM"}, {"measurement": "IC50", "setting": "[3]", "result": "> 10", "unit": "µM"}, {"measurement": "IC50", "setting": "[1]", "result": "> 10", "unit": "µM"}]}, {"smiles": "CCn1cnc2ccc3nc(C(=N)NCCN(C)C)sc3c2c1=O", "values": [{"measurement": "IC50", "setting": "[1]", "result": 1.3, "unit": "µM"}]}, {"smiles": "CCCn1cnc2ccc3nc(C4=NCCN4)sc3c2c1=O", "values": [{"measurement": "IC50", "setting": "[2]", "result": "> 100", "unit": "µM"}, {"measurement": "IC50", "setting": "[3]", "result": "> 100", "unit": "µM"}, {"measurement": "IC50", "setting": "[1]", "result": 1.6, "unit": "µM"}]}, {"smiles": "CC(C)Cn1cnc2ccc3nc(C4=NCCN4)sc3c2c1=O", "values": [{"measurement": "IC50", "setting": "[2]", "result": 85, "unit": "µM"}, {"measurement": "IC50", "setting": "[3]", "result": "> 100", "unit": "µM"}, {"measurement": "IC50", "setting": "[1]", "result": 4.6, "unit": "µM"}]}, {"smiles": "O=c1c2c(ccc3nc(C4=NCCN4)sc32)ncn1Cc1ccccc1", "values": [{"measurement": "IC50", "setting": "[3]", "result": "> 10", "unit": "µM"}, {"measurement": "IC50", "setting": "[1]", "result": "> 10", "unit": "µM"}]}, {"smiles": "COc1ccc(Cn2cnc3ccc4nc(C5=NCCN5)sc4c3c2=O)cc1", "values": [{"measurement": "IC50", "setting": "[2]", "result": "> 10", "unit": "µM"}, {"measurement": "IC50", "setting": "[1]", "result": "> 10", "unit": "µM"}]}, {"smiles": "CC(C)NC(=N)c1nc2ccc3ncn(C(C)C)c(=O)c3c2s1", "values": [{"measurement": "IC50", "setting": "[1]", "result": 9.4, "unit": "µM"}]}, {"smiles": "CC(C)n1cnc2ccc3nc(C4=NCCN4)sc3c2c1=O", "values": [{"measurement": "IC50", "setting": "[2]", "result": "> 100", "unit": "µM"}, {"measurement": "IC50", "setting": "[3]", "result": "> 100", "unit": "µM"}, {"measurement": "IC50", "setting": "[1]", "result": 1.6, "unit": "µM"}]}]}
